# In article PMC7495282 (British Journal of Clinical Pharmacology, 2020):
# pIC50: −log10 of the molar value. Read-outs that look alike come from different tables or passages of the source.
# Assays:
# human MR = details: read-out: half-maximal inhibitory concentration for the transcriptional activity of human MR; in vitro; cited from earlier work
# [1] = Study 1: single-dose esaxerenone pharmacokinetics alone and with itraconazole; format: in vivo, healthy Japanese subjects
# Outline: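 Healthy Japanese males, 20–45 y, BMI 18.5–<25 kg m−2. Oral 2.5 mg tablet with 200 mL water, fasted (≥10 h before, 4 h after), on Day 1. CYP3A inhibitor 200 mg twice on Day 8, then once daily Days 9–16. Day 13 co-dose given fasted. Plasma sampled predose to 96 h, extracted by SPE, assayed by LC–MS/MS. Noncompartmental PK; GLSM ratios with 90% CI.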
# [2] = format: in vivo, healthy Japanese subjects
# Outline: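 Healthy Japanese males, 20–45 y. Oral 5 mg, fasted, Day 1. CYP3A inducer 600 mg orally once daily before breakfast for 9 days from Day 8; Day 13 dose given fasted 2 h after inducer. Plasma taken predose to 96 h (1700 g, 10 min, 4 °C; stored ≤−20 °C). Parent and metabolites M1, M4, M11 by SPE–LC–MS/MS. Noncompartmental analysis; GLSM ratios, 90% CI.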
# [3] = Study 1 safety and tolerability; format: in vivo, healthy Japanese subjects; details: for Blood creatine phosphokinase increased, TEAE / Eosinophil count increased, TEAE / Rash, TEAE: n = 20
# Outline: (§1)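 Healthy Japanese males, 20–45 y. Safety was assessed from adverse events, laboratory tests, vital signs (BP, pulse rate, body temperature) and 12-lead ECG. Adverse events were coded by MedDRA/J (versions 19.0 and 19.1) System Organ Class and Preferred Term. Safety set was all consenting subjects given at least 1 dose of any study drug.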
# [4] = Study 2 safety and tolerability; format: in vivo, healthy Japanese subjects
# Outline: as §1
# [5] = system: mineralocorticoid receptor (MR); details: in vitro, cited from earlier work
# [6] = cited from earlier work
# [7] = cited from earlier work; remark: listed apart in the source
# [8] = cited from earlier work; remark: listed apart in the source
# P‐glycoprotein (P‐gp) = details: in vitro; cited from earlier work
# [9] = system: breast cancer resistance protein; details: in vitro; cited from earlier work
# CYP3A4 = details: human liver microsomes and human CYP expression system; cited from earlier work
# CYP3A5 = details: human liver microsomes and human CYP expression system; cited from earlier work
# [10] = esaxerenone 20 mg; ref unpublished data on file, Daiichi Sankyo Co., Ltd.; cited from earlier work
# [11] = in the presence of ketoconazole; cited from earlier work
# [12] = (esaxerenone + itraconazole)/(esaxerenone alone), 2.5 mg
# [13] = esaxerenone 2.5 mg + itraconazole, n = 20
# [14] = esaxerenone 2.5 mg single oral dose + itraconazole 200 mg, n = 20
# [15] = esaxerenone 2.5 mg single oral dose, alone, n = 20
# [16] = esaxerenone 2.5 mg, alone, n = 20
# [17] = (esaxerenone + rifampicin)/(esaxerenone alone), 5 mg
# [18] = coadministration with rifampicin vs esaxerenone alone
# [19] = esaxerenone 5 mg + rifampicin, n = 11
# [20] = esaxerenone 5 mg single oral dose + rifampicin 600 mg once daily, n = 11
# [21] = esaxerenone 5 mg single oral dose, alone, n = 11
# [22] = esaxerenone 5 mg, alone, n = 11
# [23] = Study 1, esaxerenone 2.5 mg + itraconazole
# [24] = Study 1, esaxerenone 2.5 mg alone
# [25] = Study 2, esaxerenone 5 mg + rifampicin, n = 11
# [26] = Study 2, esaxerenone 5 mg alone, n = 12
structure (smiles),measurement,setting,value
Cc1c(C(=O)Nc2ccc(S(C)(=O)=O)cc2)cn(CCO)c1-c1ccccc1C(F)(F)F [Esaxerenone],AUCinf GLSM ratio (90% CI),[1]; [12],"1.53 (1.45, 1.62)"
same,Cmax GLSM ratio (90% CI),[1]; [12],"1.13 (1.05, 1.20)"
same,AUCinf GLSM ratio (90% CI),"[1]; (esaxerenone + itraconazole)/(esaxerenone alone), 2.5 mg, listed as esaxerenone",1.53 (1.45–1.62)
same,increase in esaxerenone Cmax,[1]; coadministration of itraconazole vs esaxerenone alone,12.6%
same,"AUCinf, GLSM",[1]; [13],976 ng·h/mL
same,"Cmax, GLSM",[1]; [13],41.0 ng/mL
same,"AUCinf, arithmetic mean (SD)",[1]; [14],996 (219) ng h mL^−1
same,"CL/F, arithmetic mean (SD)",[1]; [14],2.61 (0.477) L h^−1
same,"Cmax, arithmetic mean (SD)",[1]; [14],41.7 (8.46) ng mL^−1
same,"t1/2, arithmetic mean (SD)",[1]; [14],25.9 (4.21) h
same,"tmax, median (range)",[1]; [14],2.00 (1.00–4.00) h
same,"AUCinf, arithmetic mean (SD)",[1]; [15],648 (121) ng h mL^−1
same,"CL/F, arithmetic mean (SD)",[1]; [15],3.98 (0.696) L h^−1
same,"t1/2, arithmetic mean (SD)",[1]; [15],20.7 (3.96) h
same,"tmax, median (range)",[1]; [15],2.25 (1.50–4.00) h
same,"Cmax, arithmetic mean (SD)","[1]; esaxerenone 2.5 mg single oral dose, alone, n = 20, plasma",36.7 (5.36) ng mL^−1
same,"AUCinf, GLSM",[1]; [16],637 ng·h/mL
same,"Cmax, GLSM",[1]; [16],36.4 ng/mL
same,AUCinf GLSM ratio (90% CI),[2]; [17],"0.312 (0.297, 0.328)"
same,Cmax GLSM ratio (90% CI),[2]; [17],"0.659 (0.599, 0.724)"
same,decrease in esaxerenone Cmax,[2]; [18],34.1%
same,fold reduction of esaxerenone AUCinf,[2]; [18],approximately 0.3 fold
same,"AUCinf, GLSM",[2]; [19],350 ng·h/mL
same,"Cmax, GLSM",[2]; [19],47.2 ng/mL
same,"AUCinf, arithmetic mean (SD)",[2]; [20],351 (24.8) ng h mL^−1
same,"CL/F, arithmetic mean (SD)",[2]; [20],14.3 (1.01) L h^−1
same,"Cmax, arithmetic mean (SD)",[2]; [20],47.6 (6.22) ng mL^−1
same,"t1/2, arithmetic mean (SD)",[2]; [20],8.63 (1.67) h
same,"tmax, median (range)",[2]; [20],2.50 (1.00–4.00) h
same,"AUCinf, arithmetic mean (SD)",[2]; [21],1130 (150) ng h mL^−1
same,"CL/F, arithmetic mean (SD)",[2]; [21],4.50 (0.634) L h^−1
same,"t1/2, arithmetic mean (SD)",[2]; [21],16.6 (2.38) h
same,"tmax, median (range)",[2]; [21],2.50 (1.50–3.50) h
same,"Cmax, arithmetic mean (SD)","[2]; esaxerenone 5 mg single oral dose, alone, n = 11, plasma",72.4 (10.1) ng mL^−1
same,"AUCinf, GLSM",[2]; [22],1121 ng·h/mL
same,"Cmax, GLSM",[2]; [22],71.7 ng/mL
same,serious AEs,[3]; Study 1,No serious AEs
same,"Blood creatine phosphokinase increased, TEAE",[3]; [23],0 number of subjects (%)
same,"Eosinophil count increased, TEAE",[3]; [23],0 number of subjects (%)
same,"Rash, TEAE",[3]; [23],0 number of subjects (%)
same,"Blood creatine phosphokinase increased, TEAE",[3]; [24],1 (5.0) number of subjects (%)
same,"Eosinophil count increased, TEAE",[3]; [24],0 number of subjects (%)
same,"Rash, TEAE",[3]; [24],0 number of subjects (%)
same,subjects reporting TEAEs,"[3]; Study 1, whole study",1 subject
same,safety and tolerability (in words),[3]; administered concomitantly with itraconazole,safe and well tolerated
same,serious AEs,[4]; Study 2,No serious AEs
same,"Blood creatine phosphokinase increased, TEAE",[4]; [25],0 number of subjects (%)
same,"Eosinophil count increased, TEAE",[4]; [25],1 (9.1) number of subjects (%)
same,"Rash, TEAE",[4]; [25],0 number of subjects (%)
same,"Blood creatine phosphokinase increased, TEAE",[4]; [26],0 number of subjects (%)
same,"Eosinophil count increased, TEAE",[4]; [26],0 number of subjects (%)
same,"Rash, TEAE",[4]; [26],1 (8.3) number of subjects (%)
same,subjects reporting TEAEs,"[4]; Study 2, whole study",2 subjects
same,safety and tolerability (in words),[4]; administered concomitantly with rifampicin,safe and well tolerated
same,MR affinity relative to eplerenone,[5]; fold greater than eplerenone,4 fold
same,MR affinity relative to spironolactone,[5]; fold greater than spironolactone,76 fold
same,tolerability,[6]; both dosages (2.5 and 5 mg d^−1),well tolerated
same,clinical efficacy vs eplerenone 50 mg d^−1,"[6]; esaxerenone 2.5 mg d^−1, essential hypertension",noninferior
same,clinical efficacy of 5 mg d^−1 dosage vs 2.5 mg d^−1 dosage,[6]; essential hypertension,superior
same,absolute bioavailability,[7],approximately 90%
same,proportion of unchanged drug excreted in faeces,[8]; 14C-labelled esaxerenone,18.7%
same,proportion of unchanged drug excreted in urine,[8]; 14C-labelled esaxerenone,1.6%
same,overall excretion rate of oxidised metabolites,[8]; metabolite profiles in faeces and urine,about 30 % of the total dose
same,substrate of P-glycoprotein,P‐glycoprotein (P‐gp),substrate
same,substrate of breast cancer resistance protein,[9],substrate
same,involvement of CYP3A4 in oxidative metabolism,CYP3A4,involved in the oxidative metabolism
same,involvement of CYP3A5 in oxidative metabolism,CYP3A5,involved in the oxidative metabolism
same,"mean plasma concentrations, Japanese vs Caucasian subjects",[10],similar
COC(=O)[C@@H]1CC2=CC(=O)CC[C@]2(C)[C@@]23O[C@@H]2C[C@@]2(C)[C@@H](CC[C@@]24CCC(=O)O4)[C@H]13 [eplerenone],pIC50,human MR,6.01
same,increase in eplerenone exposure,[11],5 fold
